Laboratory results published in ChEMBL document CHEMBL1136746 (2003).
Values joined by “and” are separate entries in the source; they are usually repeats but may differ in a detail not shown here. Equal values may be shown once. Active and inactive are the calls of the source. The calls are words filed in the database; no cut-off is given here.

Key:
Rattus norvegicus [1] = species: Rattus norvegicus; experiment: Reduction in the amplitude of the nACh-activated current in rat parasympathetic ganglia at 10 uM (n = 3); No effect; format: functional, organism-based
Outline: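 Perforated-patch whole-cell recording with 240 µg/mL amphotericin B in the pipette (K₂SO₄/KCl/MgSO₄/HEPES, pH 7.2). Bath: NaCl/KCl/CaCl₂/MgCl₂/glucose/HEPES. ACh 500 µM plus atropine 100 nM applied 2 s by piezo. Peptide is present in pipette and perfusate. Current is expressed as % of control, mean ± SEM.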

Caco-2 = experiment: Apparent Permeability through Caco-2 cell monolayers (n = 4); format: functional, cell-based; conditions: Homo sapiens
Outline: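 Caco-2 cells seeded on polycarbonate inserts (0.45 µm pore, 6.5 mm) and grown 21 days to differentiate; TEER >400 Ω/cm² before and after. ³H-acetylated peptide or [¹⁴C]mannitol (200 µM) added apically in HBSS/25 mM HEPES pH 7.4, 37 °C, shaken 400 rpm. Receiver chamber swapped at 30, 90, 150 min; scintillation counting. Papp averaged over four replicates.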

Rattus norvegicus [2] = species: Rattus norvegicus; experiment: Reduction in the amplitude of the nACh-activated current in rat parasympathetic ganglia at a concentration of 22 nM to that of control response (n =4); format: functional; set-up: scale not given: the % may be the effect or the level left
Rattus norvegicus [3] = species: Rattus norvegicus; experiment: Reduction in the amplitude of the nACh-activated current in rat parasympathetic ganglia at a concentration of 222 nM to that of control response (n =3); format: functional; set-up: scale not given: the % may be the effect or the level left
Rattus norvegicus [4] = species: Rattus norvegicus; experiment: Reduction in the nACh-activated current in rat parasympathetic ganglia at a concentration of 4.5 nM to that of control response (n =3); format: functional; set-up: scale not given: the % may be the effect or the level left
Rattus norvegicus [5] = species: Rattus norvegicus; experiment: Percent Hemolysis observed in rat red blood cells when Treated with 1 mM concentration; format: functional
Rattus norvegicus [6] = species: Rattus norvegicus; experiment: Percent Hemolysis observed in rat red blood cells when Treated with 2 mM concentration; format: functional
Rattus norvegicus [7] = species: Rattus norvegicus; experiment: Percent Hemolysis observed in rat red blood cells when Treated with 5 mM concentration; format: functional
Rattus norvegicus [8] = species: Rattus norvegicus; experiment: Reduction in the amplitude of the nACh-activated current in rat parasympathetic ganglia; format: functional, organism-based
Rattus norvegicus [9] = species: Rattus norvegicus; experiment: Reduction in the amplitude of the nACh-activated current in rat parasympathetic ganglia at a concentration of 22 nM to that of control response (n =2); format: functional; set-up: scale not given: the % may be the effect or the level left

| Compound | Reduction (Rattus norvegicus [1]) | Papp (Caco-2) | Control (Rattus norvegicus [2]) [%] | Control (Rattus norvegicus [3]) [%] | Control (Rattus norvegicus [4]) [%] | Hemolysis (Rattus norvegicus [5]) [%] | Hemolysis (Rattus norvegicus [6]) [%] | Hemolysis (Rattus norvegicus [7]) [%] | IC50 (Rattus norvegicus [8]) [nM] | Control (Rattus norvegicus [9]) |
| --- | --- | --- | --- | --- | --- | --- | --- | --- | --- | --- |
| CCCCCCCCCCC1C(=O)[C@H](CC(N)=O)NC(=O)[C@H](CO)NC(=O)[C@@H]2CSSC[C@@H](C(=O)O)NC(=O)[C@H](CC(C)C)NC(=O)[C@H](CC(N)=O)NC(=O)[C@H](CO)NC(=O)[C@H](Cc3c[nH]cn3)NC(=O)[C@H](CCC(=O)O)NC(=O)[C@H](CC(C)C)NC(=O)[C@H](Cc3c[nH]cn3)NC(=O)[C@H](CSSC[C@H](NC(=O)CN)C(=O)N2)NC(=O)[C@H](C(C)C)NC(=O)[C@@H]2CCCN12 (stereo partly specified) | inactive | – | – | – | – | – | – | – | – | – |
| CCCCCCCCCCC(NCC(=O)N[C@H]1CSSC[C@@H]2NC(=O)[C@H](C(C)C)NC(=O)[C@@H]3CCCN3C(=O)[C@H](CC(N)=O)NC(=O)[C@H](CO)NC(=O)[C@H](CSSC[C@@H](C(=O)O)NC(=O)[C@H](CC(C)C)NC(=O)[C@H](CC(N)=O)NC(=O)[C@H](CO)NC(=O)[C@H](Cc3c[nH]cn3)NC(=O)[C@H](CCC(=O)O)NC(=O)[C@H](CC(C)C)NC(=O)[C@H](Cc3c[nH]cn3)NC2=O)NC1=O)C(=O)O (stereo partly specified) | – | 4.97 10e-6 cm s-1 | 57 | 47 | 92 | 1.04 | 0.45 | 0.83 | 12.8 | – |
| CC(C)C[C@@H]1NC(=O)[C@H](CC(N)=O)NC(=O)[C@H](CO)NC(=O)[C@H](Cc2c[nH]cn2)NC(=O)[C@H](CCC(=O)O)NC(=O)[C@H](CC(C)C)NC(=O)[C@H](Cc2c[nH]cn2)NC(=O)[C@@H]2CSSC[C@H](NC(=O)CN)C(=O)N[C@@H](CSSC[C@@H](C(=O)O)NC1=O)C(=O)N[C@@H](CO)C(=O)N[C@@H](CC(N)=O)C(=O)N1CCC[C@H]1C(=O)N[C@@H](C(C)C)C(=O)N2 | – | 20.5 10e-6 cm s-1 | – | – | 90 | 0.53 | 0.83 | 1.35 | 10 | 57% and 41% |
